High-throughput results: PubChem, Johns Hopkins Ion Channel Center
KCNK3 block = human KCNK3 channel inhibitors, primary screen, CHO cells, FluxOR thallium flux, B-score. FluxOR fluorescence; hits give low values. Potassium channel subfamily K member 3 (Homo sapiens), O14649. 340,000 compounds, 0.84% hits. B-score at 10 µM;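 active = B-score under library mean minus 4 SD, starting fluorescence ratio at most library mean plus 5 SD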;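 also: more negative B-score means stronger inhibition of thallium flux through KCNK3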
KCNQ1 block = inhibitors of human KCNQ1 channel, primary screen, cell-based, thallium flux, high-throughput; Potassium voltage-gated channel subfamily KQT member 1 (Homo sapiens), P51787; CHO-K1 KCNQ1, FluxOR thallium flux fluorescence; hits give high values; B-score at 10 µM; 310,000 compounds, 1.3% hits; AID 2642, 2010;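 active = compounds whose thallium flux B-score, printed positive for inhibition, exceeds three library SD while starting fluorescence stays within three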;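 also: channel opened by potassium depolarization with thallium stimulus after 20 min compound exposure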
Kir21 inh = inhibitors of mouse Kir2.1 inward-rectifier potassium channel; Inward rectifier potassium channel 2 (Mus musculus), P35561; HEK293-Kir2.1, FluxOR thallium flux fluorescence; hits give low values; B-score at 10 µM; 310,000 compounds, 0.85% hits; AID 1672, 2009;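 active = fluorescence ratio B-score at or below minus 3 SD of library scores, with starting-brightness B-score within 2 SD, cut at about -4.2 in these data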;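 also: channel flux triggered by added potassium and thallium sulfate stimulus; B-score of peak minus minimum fluorescence over baseline after thallium stimulus; more negative B-score means stronger Kir2.1 block with less thallium influx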
Target sequence (P35561 whole entry, looked up): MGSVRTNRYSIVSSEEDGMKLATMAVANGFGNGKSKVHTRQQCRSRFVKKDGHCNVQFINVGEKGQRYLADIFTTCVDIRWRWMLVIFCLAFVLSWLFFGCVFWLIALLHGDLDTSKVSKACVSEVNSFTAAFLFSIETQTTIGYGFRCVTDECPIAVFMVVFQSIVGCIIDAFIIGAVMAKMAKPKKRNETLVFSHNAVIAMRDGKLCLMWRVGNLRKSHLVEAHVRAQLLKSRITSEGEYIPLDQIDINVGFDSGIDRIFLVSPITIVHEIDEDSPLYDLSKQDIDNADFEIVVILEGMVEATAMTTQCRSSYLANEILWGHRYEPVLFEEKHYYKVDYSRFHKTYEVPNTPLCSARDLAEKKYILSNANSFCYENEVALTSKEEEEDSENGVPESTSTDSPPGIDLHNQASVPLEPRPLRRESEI
hERG protect = hERG rescue from dofetilide block, primary screen, cell-based, CHO-hERG, FluxOR thallium flux, dofetilide IC70; Voltage-gated inwardly rectifying potassium channel KCNH2 (Homo sapiens), Q12809; dofetilide IC70 present; activation (rescue from dofetilide block), less the hit threshold, % at 10 µM; 310,000 compounds, 0.51% hits; AID 1511, 2009;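 active = activation above the mean of controls blocked by dofetilide plus 5 SD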;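 also: thallium influx through hERG after potassium depolarization seen as dye fluorescence rise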
KCNQ1 pot = potentiators or activators of KCNQ1 channel, primary screen, cell-based, thallium flux, high-throughput; Potassium voltage-gated channel subfamily KQT member 1 (Homo sapiens), P51787; AID 2648, 2010; CHO-K1 KCNQ1, thallium flux FluxOR fluorescence; hits give high values; 310,000 compounds, 0.35% hits; B-score at 10 µM;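 active = fluorescence ratio B-score, a plate-corrected score, at least three library SD, with initial intensity B-score within 5 SD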
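Assay system: CHO-K1 cells stably expressing KCNQ1; Medium: assay buffer with matched DMSO; Also added: K+/Tl+ depolarizing stimulus; Dosing: single dose; Timing: dye 90 min, compound 20 min, room temperature; Measured by: kinetic FluxOR thallium fluorescence, 10-s 1-Hz baseline, 110-s post-stimulus read; Read-out: peak-minus-minimum fluorescence over initial fluorescence, negative-control normalized, B-scored.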
KCNK9 inh = KCNK9 potassium channel inhibitors, primary screen, HEK293 cells, thallium flux | Potassium channel subfamily K member 9 (Homo sapiens), Q9NPC2 | FluxOR thallium flux fluorescence; hits give low values | B-score at 10 µM | 310,000 compounds, 1.2% hits | AID 488922, 2010;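 active = ratio B-score over 3 SD below the library mean, with starting fluorescence within 5 SD of its mean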;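 also: negative B-score means less thallium flux so channel inhibition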
KCNK9 block conf = KCNK9 potassium channel inhibitors, confirmation, HEK293 cells, thallium flux, duplicate. 4,900 compounds, 43% hits. FluxOR thallium flux fluorescence. AID 492992, 2010. inhibition, % at 10 µM. shares compounds with KCNK9 inh;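 active = thallium signal inhibited by more than 5 SD of the compound-free buffer control wells, on both duplicate plates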;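 also: 0% = assay buffer control wells without compound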
Kir21 sel = mouse Kir2.1 channel inhibition, confirmation, selectivity assay for KCNK9 modulator project, cell-based, HEK293, thallium flux; shares compounds with KCNK9 inh; AID 492993, 2010; 4,900 compounds, 4% hits; inhibition, % at 10 µM; Kir2.1 cells, FluxOR thallium flux fluorescence;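 active = thallium signal drop more than 5 SD beyond the mean of the no-compound control wells, seen in both duplicate plates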;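 also: signal is fluorescence rise after thallium addition divided by baseline fluorescence; plate controls were assay buffer only for no effect and full block by chlorpromazine control for full effect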
KCNK9 uninduced = thallium flux in non-induced HEK293 cells, confirmation, counter-screen for KCNK9 inhibitor project, cell-based, second counter screen, non-induced KCNK9-HEK293. shares compounds with KCNK9 inh. FluxOR thallium flux. inhibition, % at 10 µM. 4,900 compounds, 40% hits. AID 492997, 2010;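 active = thallium signal drop beyond 5 SD of the untreated control mean, on both duplicate plates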;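 also: plate controls were buffer only IC0 wells for no effect and SID17386958 at its maximal inhibitory level for full effect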
Active calls of the source: *; i = inactive; nt = no result given. This is a sample that favours compounds with a hit; in the whole collection about 3.7% have one here.

SMILES	KCNK3 block	KCNQ1 block	Kir21 inh	hERG protect	KCNQ1 pot	KCNK9 inh	KCNK9 block conf	Kir21 sel	KCNK9 uninduced
COc1ccccc1N1CCN(S(=O)(=O)c2ccc3c(c2)n(C)c(=O)n3C)CC1	i	i	-0.26	-9	i	i	nt	nt	nt
CCCCCCC(=O)N1CCCC(c2nc(-c3cccc(OC)c3)no2)C1 (configuration not stated)	i	i	-1.6	-15	i	i	i	i	i
Cc1nn(-c2ccccc2)c(Cl)c1/C=N/NC(=O)c1ccc(CNc2ccccc2)o1	i	i	-0.2	-9	i	i	nt	nt	nt
CCn1ncc(NC(=S)Nc2ccc3c(c2)OCO3)c1C(N)=O	i	i	0.36	-10	i	i	nt	nt	nt
Cc1cccc(-n2c(=O)c3c(n4cnnc24)-c2ccccc2CC32CCCCC2)c1	i	i	-1.1	-14	i	i	nt	nt	nt
CCOc1ccc(NC(=O)CN(C)C(=O)c2cc3c(s2)CCC(C)C3)cc1OCC (configuration not stated)	i	nt	nt	nt	nt	nt	nt	nt	nt
N#Cc1ccccc1Sc1ccccc1C(=O)OCC(=O)NC12CC3CC(CC(C3)C1)C2	i	i	-0.5	-6	i	-8.5*	48%*	i	30%*
Cc1ccccc1C#N	i	nt	nt	nt	nt	nt	nt	nt	nt
COc1cccc(/C=C2\SC(=S)N(C(Cc3ccccc3)C(=O)O)C2=O)c1 (configuration not stated)	i	i	1.5	-11	i	i	i	i	i
O=C(CCc1nc(-c2ccc(Cl)cc2)no1)NC1CCCCC1	i	i	1.1	-10	i	i	nt	nt	nt
CCOc1ccc(NS(=O)(=O)c2ccc(C(=O)N3CCN(C(C)=O)CC3)cc2)cc1	i	i	0.67	-7	i	i	nt	nt	nt
COc1ccc(C2CC(c3ccc(C)cc3)=NN2C(=O)CCC(=O)O)cc1OC (configuration not stated)	i	i	1.1	-9	i	i	nt	nt	nt
COC(=O)c1[nH]c2ccc(Br)cc2c1NC(=O)CN1CCN(C2CCCCC2)CC1	i	i	-4.2	-16	i	i	nt	nt	nt
CC(Oc1c(Cl)cccc1Cl)C1=NCCN1 (configuration not stated)	nt	i	-1.6	-7	i	i	nt	nt	nt
CC(C)OC(=O)CSc1nc(Cc2cccs2)nc2ccccc12	i	i	-4.4*	-16	i	-12*	54%*	45%*	32%*
Cc1ccccc1CSc1nnc(-c2cccs2)n1Cc1ccco1	i	i	-1.3	-20	i	i	nt	nt	nt
COc1ccc(CCCc2nnc(SCC(=O)N/N=C\c3ccc(O)c(OC)c3)o2)cc1C	i	i	-0.98	-8	i	i	nt	nt	nt
COc1ccc2nc(C3CCCCC3)c3c(c2c1)CCC3	i	i	-0.38	-6	i	i	nt	nt	nt
O=C(CN1CCCCC1)NCC(=O)Nc1ccc(F)c(F)c1F	i	nt	nt	nt	nt	nt	nt	nt	nt
CCCN1CCC(NC(=O)CC2C(=O)NCCN2Cc2cccc(OC)c2)CC1 (configuration not stated)	i	i	0.21	-1	i	i	nt	nt	nt
CC1CN(C(=O)CN(C)S(=O)(=O)c2ccc3ccccc3c2)CC(C)O1 (configuration not stated)	i	i	-0.1	-3	i	i	nt	nt	nt
O=C(Nc1ccc(Cl)cc1C(=O)Nc1ccc(Br)cn1)c1ccco1	i	i	0.51	-9	i	-12*	53%*	i	i
Cc1cc(C)c(C(=O)COC(=O)C2CCN(c3ccc(C(F)(F)F)cn3)CC2)cc1C	i	7*	0.49	-13	i	i	i	i	i
COc1cccc(OCc2nc(-c3ccc(Br)o3)no2)c1	i	i	-3.7	-13	i	i	i	i	i
COCCn1cnc2c(c1=O)c1nc3ccccc3nc1n2/N=C/c1cccc(OC)c1	i	i	1.1	-3	i	-9.7*	i	i	i
SMILES	KCNK3 block	KCNQ1 block	Kir21 inh	hERG protect	KCNQ1 pot	KCNK9 inh	KCNK9 block conf	Kir21 sel	KCNK9 uninduced
Cc1ccc(C2=NN(S(=O)(=O)c3ccccc3)C(c3ccco3)C2)cc1 (configuration not stated)	i	nt	nt	nt	nt	nt	nt	nt	nt
CC(=O)N(CCC(c1ccco1)C(C)C)Cc1ccc(Cl)cc1 (configuration not stated)	i	i	-3.2	-9	i	-9.3*	40%*	33%*	46%*
O=C(c1cccc(Cl)c1)C1CCCN(C(=O)c2ccoc2)C1 (configuration not stated)	i	i	1.8	-4	i	i	nt	nt	nt
Cc1cccc(C(=O)N/N=C/c2coc3ccccc3c2=O)c1	i	i	-0.27	-13	i	i	nt	nt	nt
Cc1ccccc1C(=O)NC(=S)NCCC1=CCCCC1	i	i	-0.04	-8	i	i	i	i	i
Clc1ccc(COc2ccccc2CNCc2cccnc2)cc1	i	i	-2.1	-1	i	i	nt	nt	nt
Cc1cccc(N2CCN(C(=O)c3ccc(N4CCCC4=O)cc3)CC2C)c1 (configuration not stated)	i	i	2.3	-4	i	i	nt	nt	nt
COc1c(C)cc(C(=O)C2CCCN(C(=O)Cn3nc(C)nc3C)C2)cc1C (configuration not stated)	i	i	1.7	-6	i	i	nt	nt	nt
CSc1ccc(CN(C)C(=O)c2cccc(S(=O)(=O)N3CCN(Cc4ccccc4)CC3)c2)cc1	i	9*	-1.6	-15	i	i	i	i	i
COc1cc(/C(C#N)=C/c2ccccc2)c([N+](=O)[O-])cc1OC	i	i	0.47	-2	i	i	nt	nt	nt
COc1cc(/C=C2/C(=O)c3cccc([N+](=O)[O-])c3C2=O)c(Br)cc1O	i	nt	nt	nt	nt	nt	nt	nt	nt
